Data taken from ChEMBL document CHEMBL1154352, “Toll-like receptor 7 selective synthetic oligoribonucleotide agonists: synthesis and structure-activity relationship studies” (J Med Chem, 2009).
Active and inactive are the calls of the source. The rule behind the calls is not given here.

What was measured:
[1] = target: T1, Toll-like receptor 7 (Homo sapiens) (UniProt Q9NYK1); assay: Activation of human TLR7 expressed in HEK293XL assessed as induction of NF-kappaB activity by reporter gene assay
T1 sequence (whole entry): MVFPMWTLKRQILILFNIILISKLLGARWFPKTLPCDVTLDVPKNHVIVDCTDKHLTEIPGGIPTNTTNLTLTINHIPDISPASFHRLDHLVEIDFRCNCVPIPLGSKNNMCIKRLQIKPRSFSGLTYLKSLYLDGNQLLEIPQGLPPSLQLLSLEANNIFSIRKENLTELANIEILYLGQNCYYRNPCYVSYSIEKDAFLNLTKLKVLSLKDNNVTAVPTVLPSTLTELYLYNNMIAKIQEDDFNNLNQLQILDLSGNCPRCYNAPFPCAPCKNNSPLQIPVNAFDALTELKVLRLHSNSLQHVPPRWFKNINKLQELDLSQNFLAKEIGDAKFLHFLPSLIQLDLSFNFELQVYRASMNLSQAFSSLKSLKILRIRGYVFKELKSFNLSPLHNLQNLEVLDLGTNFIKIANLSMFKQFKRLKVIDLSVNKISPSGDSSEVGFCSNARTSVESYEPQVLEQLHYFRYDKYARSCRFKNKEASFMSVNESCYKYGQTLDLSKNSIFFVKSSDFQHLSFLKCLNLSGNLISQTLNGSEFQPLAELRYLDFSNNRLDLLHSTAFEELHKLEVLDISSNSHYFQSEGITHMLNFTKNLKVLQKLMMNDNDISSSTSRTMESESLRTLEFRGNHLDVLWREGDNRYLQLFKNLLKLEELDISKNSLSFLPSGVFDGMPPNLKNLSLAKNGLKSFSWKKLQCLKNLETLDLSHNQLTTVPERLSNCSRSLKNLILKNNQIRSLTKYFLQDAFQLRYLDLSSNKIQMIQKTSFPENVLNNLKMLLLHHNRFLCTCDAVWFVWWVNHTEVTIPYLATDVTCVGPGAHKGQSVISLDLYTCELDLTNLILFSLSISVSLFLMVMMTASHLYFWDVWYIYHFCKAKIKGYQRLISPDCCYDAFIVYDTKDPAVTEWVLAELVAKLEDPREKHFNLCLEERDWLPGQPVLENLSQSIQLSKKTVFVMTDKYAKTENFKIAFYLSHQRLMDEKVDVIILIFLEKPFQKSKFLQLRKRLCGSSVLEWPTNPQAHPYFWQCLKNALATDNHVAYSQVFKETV
Method in brief: (§1)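 HEK293 cells stably expressing human TLR7 or TLR8, transiently transfected with SEAP reporter plasmid; medium replaced, SIMRA compounds added, 18 h incubation. Supernatant SEAP measured by QuantiBlue; expressed as fold increase in NF-κB activity over PBS control. Tabulated data at 50 μg/mL, representative of three independent experiments.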

Homo sapiens = organism: Homo sapiens; assay: Ratio of human TLR7 activity to human TLR8 activity
Method in brief: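 TLR7/TLR8 ratio computed from fold NF-κB (SEAP reporter) activation in HEK293 cells stably expressing human TLR7 versus TLR8, compounds at 50 μg/mL, 18 h exposure; representative of three independent experiments.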

[2] = target: T2, Toll-like receptor 8 (Homo sapiens) (UniProt Q9NR97); assay: Activation of human TLR8 expressed in HEK293XL assessed as induction of NF-kappaB activity by reporter gene assay; method in brief: as §1
T2 sequence (whole entry): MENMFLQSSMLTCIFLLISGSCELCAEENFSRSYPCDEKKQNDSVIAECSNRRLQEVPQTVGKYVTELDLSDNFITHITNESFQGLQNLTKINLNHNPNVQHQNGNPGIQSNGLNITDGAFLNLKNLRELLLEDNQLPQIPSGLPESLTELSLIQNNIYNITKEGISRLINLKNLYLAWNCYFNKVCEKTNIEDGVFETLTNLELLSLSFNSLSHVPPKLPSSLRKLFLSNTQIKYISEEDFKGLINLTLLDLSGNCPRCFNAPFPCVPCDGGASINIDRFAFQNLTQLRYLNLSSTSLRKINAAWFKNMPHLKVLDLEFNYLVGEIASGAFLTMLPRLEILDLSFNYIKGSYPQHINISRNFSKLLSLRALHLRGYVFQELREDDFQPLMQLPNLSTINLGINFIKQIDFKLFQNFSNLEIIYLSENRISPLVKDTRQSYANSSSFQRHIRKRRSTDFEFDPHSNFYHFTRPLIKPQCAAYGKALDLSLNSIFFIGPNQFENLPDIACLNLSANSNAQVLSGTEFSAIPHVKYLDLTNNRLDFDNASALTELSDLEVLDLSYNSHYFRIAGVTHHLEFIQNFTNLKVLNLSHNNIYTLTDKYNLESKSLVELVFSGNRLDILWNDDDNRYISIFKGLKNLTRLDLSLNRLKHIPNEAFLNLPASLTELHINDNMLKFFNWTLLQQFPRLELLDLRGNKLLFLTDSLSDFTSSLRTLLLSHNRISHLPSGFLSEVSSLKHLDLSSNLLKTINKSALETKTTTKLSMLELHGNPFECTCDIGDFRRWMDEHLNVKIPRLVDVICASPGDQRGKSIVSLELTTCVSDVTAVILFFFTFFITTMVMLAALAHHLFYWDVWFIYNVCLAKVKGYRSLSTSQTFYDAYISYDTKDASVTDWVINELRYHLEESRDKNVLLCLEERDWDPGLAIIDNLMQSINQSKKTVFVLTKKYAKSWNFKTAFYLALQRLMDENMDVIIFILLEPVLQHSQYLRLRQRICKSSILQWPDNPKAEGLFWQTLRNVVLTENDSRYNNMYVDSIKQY

| Activity [1] | Activity (Homo sapiens) | Activity [2] | Structure (SMILES) |
| --- | --- | --- | --- |
| inactive | Dose-dependent effect | inactive | Nc1ccn([C@@H]2O[C@H](COP(=O)(S)O[C@H]3[C@@H](O)[C@H](n4cnc5c(N)ncnc54)O[C@@H]3CO)[C@@H](OP(=O)(S)OC[C@H]3O[C@@H](n4ccc(=O)[nH]c4=O)[C@H](O)[C@@H]3OP(=O)(S)OC[C@H]3O[C@@H](n4ccc(=O)[nH]c4=O)[C@H](O)[C@@H]3OP(=O)(S)OC[C@H]3O[C@@H](n4ccc5c(=O)[nH]c(N)nc54)[C@H](O)[C@@H]3OP(=O)(S)OC[C@H]3O[C@@H](n4cnc5c(N)ncnc54)[C@H](O)[C@@H]3OP(=O)(S)OC[C@H]3O[C@@H](n4cnc5c(N)ncnc54)[C@H](O)[C@@H]3OP(=O)(S)OC[C@H]3O[C@@H](n4cnc5c(=O)[nH]c(N)nc54)[C@H](O)[C@@H]3OP(=O)(S)OC[C@H]3O[C@@H](n4ccc(N)nc4=O)[C@H](O)[C@@H]3OP(=O)(S)OC[C@H]3O[C@@H](n4ccc(=O)[nH]c4=O)[C@H](O)[C@@H]3OP(=O)(S)OC[C@H]3O[C@@H](n4ccc(=O)[nH]c4=O)[C@H](O)[C@@H]3OP(=O)(S)OCC(O)COP(=O)(S)O[C@H]3[C@@H](O)[C@H](n4ccc(=O)[nH]c4=O)O[C@@H]3COP(=O)(S)O[C@H]3[C@@H](O)[C@H](n4ccc(=O)[nH]c4=O)O[C@@H]3COP(=O)(S)O[C@H]3[C@@H](O)[C@H](n4ccc(N)nc4=O)O[C@@H]3COP(=O)(S)O[C@H]3[C@@H](O)[C@H](n4cnc5c(=O)[nH]c(N)nc54)O[C@@H]3COP(=O)(S)O[C@H]3[C@@H](O)[C@H](n4cnc5c(N)ncnc54)O[C@@H]3COP(=O)(S)O[C@H]3[C@@H](O)[C@H](n4cnc5c(N)ncnc54)O[C@@H]3COP(=O)(S)O[C@H]3[C@@H](O)[C@H](n4cnc5c(=O)[nH]c(N)nc54)O[C@@H]3COP(=O)(S)O[C@H]3[C@@H](O)[C@H](n4ccc(=O)[nH]c4=O)O[C@@H]3COP(=O)(S)O[C@H]3[C@@H](O)[C@H](n4ccc(=O)[nH]c4=O)O[C@@H]3COP(=O)(S)O[C@H]3[C@@H](O)[C@H](n4ccc(N)nc4=O)O[C@@H]3COP(=O)(S)O[C@H]3[C@@H](O)[C@H](n4cnc5c(N)ncnc54)O[C@@H]3CO)[C@H]2O)c(=O)n1 (stereo partly specified) |
| inactive | Dose-dependent effect | inactive | Nc1ccn([C@@H]2O[C@H](COP(=O)(S)O[C@H]3[C@@H](O)[C@H](n4cnc5c(N)ncnc54)O[C@@H]3CO)[C@@H](OP(=O)(S)OC[C@H]3O[C@@H](n4ccc(=O)[nH]c4=O)[C@H](O)[C@@H]3OP(=O)(S)OC[C@H]3O[C@@H](n4ccc(=O)[nH]c4=O)[C@H](O)[C@@H]3OP(=O)(S)OC[C@H]3O[C@@H](n4cnc5c(=O)[nH]c(N)nc54)[C@H](O)[C@@H]3OP(=O)(S)OC[C@H]3O[C@@H](n4cnc5c(N)ncnc54)[C@H](O)[C@@H]3OP(=O)(S)OC[C@H]3O[C@@H](n4ccc(N)nc4=O)[C@H](O)[C@@H]3OP(=O)(S)OC[C@H]3O[C@@H](n4cnc5c(=O)[nH]c(N)nc54)[C@H](O)[C@@H]3OP(=O)(S)OC[C@H]3O[C@@H](n4cnc5c(N)ncnc54)[C@H](O)[C@@H]3OP(=O)(S)OC[C@H]3O[C@@H](n4ccc(=O)[nH]c4=O)[C@H](O)[C@@H]3OP(=O)(S)OC[C@H]3O[C@@H](n4ccc(=O)[nH]c4=O)[C@H](O)[C@@H]3OP(=O)(S)OCC(O)COP(=O)(S)O[C@H]3[C@@H](O)[C@H](n4ccc(=O)[nH]c4=O)O[C@@H]3COP(=O)(S)O[C@H]3[C@@H](O)[C@H](n4ccc(=O)[nH]c4=O)O[C@@H]3COP(=O)(S)O[C@H]3[C@@H](O)[C@H](n4cnc5c(N)ncnc54)O[C@@H]3COP(=O)(S)O[C@H]3[C@@H](O)[C@H](n4cnc5c(=O)[nH]c(N)nc54)O[C@@H]3COP(=O)(S)O[C@H]3[C@@H](O)[C@H](n4ccc(N)nc4=O)O[C@@H]3COP(=O)(S)O[C@H]3[C@@H](O)[C@H](n4cnc5c(N)ncnc54)O[C@@H]3COP(=O)(S)O[C@H]3[C@@H](O)[C@H](n4cnc5c(=O)[nH]c(N)nc54)O[C@@H]3COP(=O)(S)O[C@H]3[C@@H](O)[C@H](n4ccc(=O)[nH]c4=O)O[C@@H]3COP(=O)(S)O[C@H]3[C@@H](O)[C@H](n4ccc(=O)[nH]c4=O)O[C@@H]3COP(=O)(S)O[C@H]3[C@@H](O)[C@H](n4ccc(N)nc4=O)O[C@@H]3COP(=O)(S)O[C@H]3[C@@H](O)[C@H](n4cnc5c(N)ncnc54)O[C@@H]3CO)[C@H]2O)c(=O)n1 (stereo partly specified) |
